In ChEMBL document CHEMBL1138546, “Synthesis and antimalarial activity of hydroxyethylpiperazine derivatives” (Eur J Med Chem, 2009):
In brackets after ≈: the same amount, converted by molar mass.

Experiments:
[1] = Cytotoxicity against mouse J774 cells assessed as cell viability at 0.1 ug/ml after 24 hrs by MTT assay; type: cell-based; details: read-out: Activity
Summary of the method: (§1)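 Murine J774 monocyte/macrophages seeded at 2×10^6 cells/well, left 1 h at 37 °C, 5% CO2 in RPMI 1640 with 10% fetal bovine serum, 2 mM L-glutamine, 25 µg/ml gentamicin, pH 7.4. Adherent cells exposed to compounds (0.1–100 µg/ml) for 20 h, then MTT (5 mg/ml) added for 4 h. Formazan dissolved in DMSO, absorbance read at 540 nm. Result given as percent viability.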

[2] = Cytotoxicity against mouse J774 cells assessed as cell viability at 1 ug/ml after 24 hrs by MTT assay; type: cell-based; details: read-out: Activity; summary of the method: as §1
[3] = Cytotoxicity against mouse J774 cells assessed as cell viability at 100 ug/ml after 24 hrs by MTT assay; type: cell-based; details: read-out: Activity; summary of the method: as §1
Plasmodium falciparum = assay: Antimalarial activity after 24 hrs against chloroquine-resistant Plasmodium falciparum W2 by [3H]hypoxanthine uptake; type: functional, organism-based
Summary of the method: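 P. falciparum cultured in human O+ erythrocytes, 5% hematocrit, RPMI 1640 plus 10% human plasma. Sorbitol-synchronized trophozoites set at 2% parasitaemia, 2.5% hematocrit with ethanol-dissolved compounds at various concentrations in hypoxanthine-free RPMI 1640; chloroquine reference in each run. Growth read by [³H]-hypoxanthine incorporation; IC50 versus drug-free controls from curve fitting of dose-response data.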

[4] = Cytotoxicity against mouse J774 cells assessed as cell viability at 10 ug/ml after 24 hrs by MTT assay; type: cell-based; details: read-out: Activity; summary of the method: as §1

Compound | viability at 24 h, 0.1 ug/ml [1] [%] | viability at 24 h, 1 ug/ml [2] [%] | viability at 24 h, 100 ug/ml [3] [%] | IC50 (Plasmodium falciparum) [µg/mL] | viability at 24 h, 10 ug/ml [4] [%]
CC(C)(C)OC(=O)N[C@@H](Cc1ccccc1)[C@H](O)CN1CCN(Cc2ccc(Cl)cc2)CC1 | 100 | 100 | 88 | 7.7 (≈ 16.2 µM) | 100
CC(C)(C)NC(=O)[C@@H]1C[C@@H]2CCCC[C@@H]2CN1C[C@@H](O)[C@H](Cc1ccccc1)NC(=O)[C@H](CC(N)=O)NC(=O)c1ccc2ccccc2n1 [SAQUINAVIR] | – | – | – | 7 (≈ 10.4 µM) | –
CC(C)(C)OC(=O)N[C@@H](Cc1ccccc1)[C@H](O)CN1CCN(Cc2ccccc2)CC1 | 95 | 100 | 100 | 14.9 (≈ 33.9 µM) | 100
CC(C)(C)OC(=O)N[C@@H](Cc1ccccc1)[C@H](O)CN1CCN(Cc2ccc3c(c2)OCO3)CC1 | 100 | 98 | 82 | 5.1 (≈ 10.5 µM) | 100
CN1CCN(C[C@@H](O)[C@H](Cc2ccccc2)NC(=O)OC(C)(C)C)CC1 | 94 | 100 | 100 | > 50 | 100
CC(C)(C)OC(=O)N[C@@H](Cc1ccccc1)[C@H](O)CN1CCN(Cc2ccc([N+](=O)[O-])cc2)CC1 | 100 | 100 | 81 | 23.5 (≈ 48.5 µM) | 98
CC(C)(C)OC(=O)N[C@@H](Cc1ccccc1)[C@H](O)CN1CCN(Cc2ccc(N)cc2)CC1 | 100 | 98 | 85 | 15.8 (≈ 34.8 µM) | 98
CC(C)(C)OC(=O)N[C@@H](Cc1ccccc1)[C@H](O)CN1CCN(Cc2ccc(F)cc2)CC1 | 100 | 100 | 90 | 7.5 (≈ 16.4 µM) | 99
CC(C)(C)OC(=O)N[C@@H](Cc1ccccc1)[C@H](O)CN1CCNCC1 | 100 | 100 | 65 | > 50 | 100
COc1ccc(CN2CCN(C[C@@H](O)[C@H](Cc3ccccc3)NC(=O)OC(C)(C)C)CC2)cc1OC | 100 | 100 | 83 | 7 (≈ 14 µM) | 100
CC(C)(C)OC(=O)N[C@@H](Cc1ccccc1)[C@H](O)CN1CCN(c2ccccc2)CC1 | 100 | 95 | 58 | > 50 | 94
Cc1cccc(C)c1OCC(=O)N[C@@H](Cc1ccccc1)[C@@H](O)C[C@H](Cc1ccccc1)NC(=O)[C@H](C(C)C)N1CCCNC1=O [LOPINAVIR] | – | – | – | 1.7 (≈ 2.7 µM) | –
COc1ccc(CN2CCN(C[C@@H](O)[C@H](Cc3ccccc3)NC(=O)OC(C)(C)C)CC2)cc1 | 100 | 100 | 85 | 6.2 (≈ 13.2 µM) | 100
